Data on nine molecules can be found in ChEMBL document CHEMBL3352335, “Eurifoloids A-R, structurally diverse diterpenoids from Euphorbia neriifolia” (J Nat Prod, 2014).

Structures are written as SMILES. The source made the active and inactive calls. The rule behind the calls is not given here.

The subject of data set [1] is Human immunodeficiency virus 1. Put plainly: Antiviral activity against HIV-1 NL 4-3 infected in MT4 cells assessed as inhibition of virus-induced cytopathic effect. Type of data set: functional, organism-based. The settings on record: Human immunodeficiency virus 1, NL 4-3, MT4. A digest of the protocol: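 HIV-1 NL4-3-infected MT-4 cultures; run per a prior method with minor changes. The read-out is protection of cells from virus-induced cytopathic effect. EC50 is the concentration giving 50% protection, derived by curve fitting.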

Data set [2] is described as follows: Selectivity index, ratio of CC50 for human MT4 cells to EC50 for HIV-1 NL 4-3 infected in MT4 cells. The conditions noted are these: read-out: Ratio CC50/EC50. Type of data set: toxicity, cell-based.
A short description of data set [3]: Inhibition of XBP1 mRNA splicing (unknown origin) expressed in mouse B16-F10-XBP1-DBD-luc cells incubated for 8 hrs by luciferase reporter gene assay. Type of data set: cell-based.
Data set [4] deals with Nuclear factor NF-kappa-B complex (Homo sapiens) (UniProt Q00653+P19838+Q04206). Nature of the data set: Inhibition of TNFalpha-stimulated NF-kappaB signaling (unknown origin) expressed in HEK293 cells by luciferase reporter gene assay. Type of data set: cell-based.
Sequence of Nuclear factor NF-kappa-B complex (Homo sapiens) (P19838 whole entry, looked up): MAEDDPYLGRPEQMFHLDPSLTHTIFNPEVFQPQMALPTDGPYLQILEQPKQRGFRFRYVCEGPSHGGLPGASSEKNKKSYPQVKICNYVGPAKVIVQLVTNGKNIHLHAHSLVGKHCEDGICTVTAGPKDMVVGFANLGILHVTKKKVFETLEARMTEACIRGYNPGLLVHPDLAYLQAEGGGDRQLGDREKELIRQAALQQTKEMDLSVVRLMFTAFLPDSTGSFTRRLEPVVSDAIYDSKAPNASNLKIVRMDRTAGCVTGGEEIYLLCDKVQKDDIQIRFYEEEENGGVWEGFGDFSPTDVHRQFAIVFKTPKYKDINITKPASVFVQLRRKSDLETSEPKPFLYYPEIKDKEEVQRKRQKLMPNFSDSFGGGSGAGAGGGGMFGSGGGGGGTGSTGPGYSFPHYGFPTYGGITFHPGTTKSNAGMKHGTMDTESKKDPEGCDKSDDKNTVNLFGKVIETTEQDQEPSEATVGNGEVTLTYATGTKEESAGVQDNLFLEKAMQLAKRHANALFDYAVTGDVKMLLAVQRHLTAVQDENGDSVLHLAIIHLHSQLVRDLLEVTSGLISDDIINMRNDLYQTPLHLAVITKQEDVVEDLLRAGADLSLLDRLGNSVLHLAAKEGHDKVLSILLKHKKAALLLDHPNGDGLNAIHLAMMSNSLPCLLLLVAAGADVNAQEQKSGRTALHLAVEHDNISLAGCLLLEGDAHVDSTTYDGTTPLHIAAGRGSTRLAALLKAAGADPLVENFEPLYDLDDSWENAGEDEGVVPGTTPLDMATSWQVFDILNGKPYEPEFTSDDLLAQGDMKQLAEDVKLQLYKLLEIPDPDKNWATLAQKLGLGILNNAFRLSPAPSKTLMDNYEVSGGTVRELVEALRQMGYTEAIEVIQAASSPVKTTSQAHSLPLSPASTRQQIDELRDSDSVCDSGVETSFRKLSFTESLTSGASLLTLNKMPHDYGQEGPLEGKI
Sequence of Nuclear factor NF-kappa-B complex (Homo sapiens) (Q00653 whole entry, looked up): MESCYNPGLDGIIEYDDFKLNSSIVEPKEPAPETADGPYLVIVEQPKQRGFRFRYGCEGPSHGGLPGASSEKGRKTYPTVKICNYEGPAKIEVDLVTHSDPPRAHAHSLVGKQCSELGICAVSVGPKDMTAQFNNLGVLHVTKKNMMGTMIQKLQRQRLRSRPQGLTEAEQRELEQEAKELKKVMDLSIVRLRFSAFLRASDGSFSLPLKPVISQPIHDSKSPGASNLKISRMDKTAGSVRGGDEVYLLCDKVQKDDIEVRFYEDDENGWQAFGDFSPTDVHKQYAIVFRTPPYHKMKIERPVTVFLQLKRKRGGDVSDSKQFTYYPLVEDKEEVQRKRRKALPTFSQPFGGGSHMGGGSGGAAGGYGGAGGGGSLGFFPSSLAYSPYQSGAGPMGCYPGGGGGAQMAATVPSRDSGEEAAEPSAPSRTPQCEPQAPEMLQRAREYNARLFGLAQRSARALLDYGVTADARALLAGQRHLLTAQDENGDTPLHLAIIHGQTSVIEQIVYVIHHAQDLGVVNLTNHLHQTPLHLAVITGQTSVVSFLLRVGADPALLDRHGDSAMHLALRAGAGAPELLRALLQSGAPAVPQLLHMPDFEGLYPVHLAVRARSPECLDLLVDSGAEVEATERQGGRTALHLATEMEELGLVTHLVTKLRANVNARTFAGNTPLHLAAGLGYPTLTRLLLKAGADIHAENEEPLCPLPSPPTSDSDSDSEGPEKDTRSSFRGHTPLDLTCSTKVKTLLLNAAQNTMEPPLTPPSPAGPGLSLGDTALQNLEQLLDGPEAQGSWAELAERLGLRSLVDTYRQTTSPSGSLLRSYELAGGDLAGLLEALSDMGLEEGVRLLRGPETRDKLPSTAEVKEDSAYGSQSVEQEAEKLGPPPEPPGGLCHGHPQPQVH
Sequence of Nuclear factor NF-kappa-B complex (Homo sapiens) (Q04206 whole entry, looked up): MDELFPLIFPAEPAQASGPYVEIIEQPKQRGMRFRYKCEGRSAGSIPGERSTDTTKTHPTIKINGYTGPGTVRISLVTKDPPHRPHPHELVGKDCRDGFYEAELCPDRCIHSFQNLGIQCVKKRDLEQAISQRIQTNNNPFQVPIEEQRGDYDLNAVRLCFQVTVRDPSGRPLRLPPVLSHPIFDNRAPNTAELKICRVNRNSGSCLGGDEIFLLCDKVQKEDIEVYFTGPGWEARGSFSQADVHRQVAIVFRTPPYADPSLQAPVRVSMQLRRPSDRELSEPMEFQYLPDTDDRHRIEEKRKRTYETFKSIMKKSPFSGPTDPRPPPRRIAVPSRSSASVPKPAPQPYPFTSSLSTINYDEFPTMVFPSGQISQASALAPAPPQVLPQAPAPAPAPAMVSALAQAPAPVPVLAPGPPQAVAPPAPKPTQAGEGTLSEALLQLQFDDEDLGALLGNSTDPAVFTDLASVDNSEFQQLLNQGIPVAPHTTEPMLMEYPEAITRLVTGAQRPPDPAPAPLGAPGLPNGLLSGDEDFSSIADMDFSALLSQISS
Data set [5] has as its target T1, Tyrosine-protein phosphatase non-receptor type 1 (Homo sapiens) (UniProt P18031).
T1 sequence (whole entry): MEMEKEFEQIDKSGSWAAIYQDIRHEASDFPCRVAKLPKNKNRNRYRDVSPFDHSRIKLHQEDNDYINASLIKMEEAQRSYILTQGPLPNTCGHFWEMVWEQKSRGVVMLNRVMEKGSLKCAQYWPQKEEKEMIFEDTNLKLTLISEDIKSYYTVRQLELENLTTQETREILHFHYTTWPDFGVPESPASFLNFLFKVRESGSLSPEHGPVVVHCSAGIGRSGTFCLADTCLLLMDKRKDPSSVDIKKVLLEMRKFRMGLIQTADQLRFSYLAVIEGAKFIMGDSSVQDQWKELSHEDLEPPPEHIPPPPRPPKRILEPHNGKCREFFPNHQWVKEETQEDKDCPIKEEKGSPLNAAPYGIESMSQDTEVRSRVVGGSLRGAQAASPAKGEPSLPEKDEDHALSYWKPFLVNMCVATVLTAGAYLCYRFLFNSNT
Put plainly: Inhibition of PTP1B (unknown origin).

As to `CC1=C2[C@H]3O[C@]34CC[C@@H]3C(C)(C)CC[C@H](O)[C@@]3(C)[C@@H]4C[C@H]2OC1=O`, in data set [1], the concentration for a half-maximal effect (EC50) is 7.4 µM. The selectivity ratio in data set [2] was 10.3.
`C=C1C[C@@]23CC[C@@H]4C(C)(C)C(=O)CC[C@@]4(C)[C@@H]2C[C@@H]1C[C@H]3O`: the inhibition result in data set [3], in data set [4] and in data set [5] was “inactive” throughout.
On to `CC(=O)O[C@H]1C2=C(C[C@H]3OC(=O)C(C)=C13)[C@@]1(C)[C@H](CC2)C(C)(C)CC[C@@H]1O`, for which the 50% effective concentration (EC50) in data set [1] turned out to be 3.58 µM. For the same molecule, the selectivity ratio in data set [2] stood at 8.6.
For the molecule `CC1(C)C(=O)CC[C@]2(C)[C@@H]1CC[C@@]13CC[C@@H](C[C@H]12)C(=O)C3`, the inhibition result in data set [3], in data set [4] and in data set [5] was “inactive” throughout.
For `C=C[C@@]1(C)C=C2CC[C@@H]3[C@@](C)(C=O)[C@H](OC(C)=O)CC[C@@]3(C)[C@@H]2C[C@@H]1O`, the inhibition result in data set [3], in data set [4] and in data set [5] was “inactive” each time.
As for `C=C[C@@]1(C)C=C2CC[C@H]3[C@@](C)(CC[C@@H](OC(C)=O)[C@]3(C)C(=O)O)[C@@H]2C[C@@H]1O`, the inhibition entry in data set [3], in data set [4] and in data set [5] was “inactive” each time.
Turning to `C=C[C@@]1(C)C=C2CC[C@@H]3C(C)(C)[C@H](OC(C)=O)CC[C@@]3(C)[C@@H]2C[C@@H]1O`, the inhibition result in data set [3], in data set [4] and in data set [5] was “inactive” throughout.
On to `C[C@@]12CCC(=O)[C@@](C)(CO)[C@H]1CC[C@@]13CC[C@@H](C[C@H]12)[C@](O)(CO)C3`, for which the inhibition result in data set [3], in data set [4] and in data set [5] was “inactive” throughout.
With `C=C1C[C@@]23CC[C@@H]4C(C)(C)C(=O)CC[C@@]4(C)[C@@H]2C[C@@H]1[C@@H](O)[C@H]3O`, the inhibition entry in data set [3], in data set [4] and in data set [5] was “inactive” in each case.
